Experimental data as given in ChEMBL document CHEMBL1153229, “The first synthetic agonists of FFA2: Discovery and SAR of phenylacetamides as allosteric modulators” (Bioorg Med Chem Lett, 2010).

How the values were obtained:
[1] = molecular target: T1, Free fatty acid receptor 2 (Homo sapiens, UniProt O15552); assay: Agonist activity at human FFA2 receptor expressed in CHO cells assessed as inhibition of forskolin-induced cAMP production; type: functional, cell-based
T1 sequence (O15552 whole entry): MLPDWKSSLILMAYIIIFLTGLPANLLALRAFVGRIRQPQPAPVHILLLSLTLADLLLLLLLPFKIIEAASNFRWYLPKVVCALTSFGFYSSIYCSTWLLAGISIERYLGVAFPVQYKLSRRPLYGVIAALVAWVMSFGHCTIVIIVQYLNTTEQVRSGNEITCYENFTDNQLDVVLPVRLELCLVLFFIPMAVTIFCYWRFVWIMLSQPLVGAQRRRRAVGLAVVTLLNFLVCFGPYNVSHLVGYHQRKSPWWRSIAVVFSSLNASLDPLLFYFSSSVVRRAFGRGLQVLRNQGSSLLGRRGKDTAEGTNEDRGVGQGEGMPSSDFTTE
Outline: (§1)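 Suspended cells, 10,000 per well, in Hank's balanced salt solution with 25 mM HEPES and 0.01% (w/v) BSA. Stimulated with forskolin (5 μM final) plus serially diluted test ligands, room temperature for 30 min. Antibody and lysis reagents then added, followed by overnight dark incubation with detection solution. Luminescence read (RLU). Efficacy expressed relative to acetate. Means of four experiments.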

Rattus norvegicus [2] = assay: AUC in Sprague-Dawley rat at 0.5 mg/kg, iv; type: ADME, organism-based, Plasma; parameters: dose 0.5 mg/kg, route intravenous; conditions: in vivo
Outline: (§2)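 Male Sprague-Dawley rats dosed 0.5 mg/kg iv.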

[3] = AUC in mouse at 5 mg/kg, po; type: ADME, organism-based; parameters: dose 5 mg/kg, route oral; conditions: plasma
[4] = Tmax in mouse at 5 mg/kg, po; type: ADME, organism-based; parameters: dose 5 mg/kg, route oral; conditions: in vivo
Rattus norvegicus [5] = assay: Clearance in Sprague-Dawley rat at 0.5 mg/kg, iv; type: ADME, organism-based; parameters: dose 0.5 mg/kg, route intravenous; conditions: in vivo; outline: as §2
[6] = Mean residence time in Sprague-Dawley rat at 0.5 mg/kg, iv; type: ADME, organism-based; parameters: dose 0.5 mg/kg, route intravenous; conditions: in vivo; outline: as §2
[7] = Volume of distribution at steady state in Sprague-Dawley rat at 0.5 mg/kg, iv; type: ADME, organism-based; parameters: dose 0.5 mg/kg, route intravenous; conditions: in vivo, read-out: Vdss; outline: as §2
[8] = Mean residence time in mouse at 5 mg/kg, po; type: ADME, organism-based; parameters: dose 5 mg/kg, route oral; conditions: in vivo
[9] = molecular target: T2, Free fatty acid receptor 2 (Homo sapiens) (UniProt O15552); assay: Agonist activity at human FFA2 receptor expressed in CHO cells assessed as inhibition of forskolin-induced cAMP production relative to acetate; type: functional, cell-based; outline: as §1
T2 sequence (whole entry): T1 sequence (O15552 whole entry)

[10] = Cmax in mouse at 5 mg/kg, po; type: ADME, organism-based; parameters: dose 5 mg/kg, route oral; conditions: in vivo
[11] = molecular target: T3, Free fatty acid receptor 2 (Mus musculus) (UniProt Q8VCK6); assay: Agonist activity at mouse FFA2 receptor expressed in CHO cells assessed as inhibition of forskolin-induced cAMP production; type: functional, cell-based; outline: as §1
T3 sequence (whole entry): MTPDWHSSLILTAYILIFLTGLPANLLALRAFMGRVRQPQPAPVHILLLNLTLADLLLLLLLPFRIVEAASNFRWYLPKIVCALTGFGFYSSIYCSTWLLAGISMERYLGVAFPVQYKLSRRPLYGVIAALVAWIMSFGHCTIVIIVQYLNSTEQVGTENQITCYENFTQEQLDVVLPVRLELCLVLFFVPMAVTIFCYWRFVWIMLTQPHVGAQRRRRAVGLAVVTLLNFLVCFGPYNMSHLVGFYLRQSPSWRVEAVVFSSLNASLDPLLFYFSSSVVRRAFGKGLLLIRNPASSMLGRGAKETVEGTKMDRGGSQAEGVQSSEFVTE

3T3-L1 = assay: Inhibition of lipolysis in mouse 3T3L1 cells; type: functional, cell-based
Outline: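 Lipolysis measured in 3T3L1 adipocytes across a concentration range of test compound. Sensitivity to pertussis toxin treatment also examined. Means of three experiments.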

[12] = Metabolic stability in rat liver microsomes assessed as compound remaining after 30 mins; type: ADME, Microsome; conditions: read-out: Stability
Outline: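 Incubated with rat liver microsomes; percent parent remaining at 30 min.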

Row | SMILES | IC50 [1] [µM] | Efficacy [9] [%] | further results
1 | CC(C)(C)[C@H](C(=O)Nc1ncc(Cl)s1)c1ccc(Cl)cc1 | 1 | 97 | AUC (Rattus norvegicus [2]): 1.03 µg·h/mL; AUC [3]: 4550 µg·h/mL; Tmax [4]: 2 h; CL (Rattus norvegicus [5]): 8 mL/min/kg; MRT [6]: 9 h; Vd [7]: 4.4 L/kg; MRT [8]: 7.6 h; Cmax [10]: 569 ng/mL
2 | CN1CCN(c2cnc(NC(=O)[C@H](c3ccc(Cl)cc3)C(C)(C)C)s2)CC1 | 3.8 | 113 | –
3 | CC(C)C[C@H](C(=O)Nc1nccs1)c1ccc(Cl)cc1 | 0.6 | 68 | –
4 | CC(C)[C@H](C(=O)Nc1ncc(C#N)s1)c1ccc(Cl)cc1 | 2 | 105 | –
5 | CC(C)[C@H](C(=O)Nc1nccs1)c1ccc(Cl)cc1 | 0.7 | 100 | AUC (Rattus norvegicus [2]): 0.079 µg·h/mL; AUC [3]: 10 µg·h/mL; Tmax [4]: 1 h; CL (Rattus norvegicus [5]): 107 mL/min/kg; MRT [6]: 1.1 h; Vd [7]: 7 L/kg; MRT [8]: 1.8 h; Activity [11]: 1 µM; Cmax [10]: 5 ng/mL; inhibition (3T3-L1): Dose-dependent effect; remaining at 0.5 h [12]: 2%
6 | O=C(Nc1ncc(F)s1)[C@H](c1ccccn1)C1CC1 | 45 | 75 | –
7 | CC(C)[C@H](CNc1nccs1)c1ccc(Cl)cc1 | > 100 | < 30 | –
8 | CC(C)C(C(=O)Nc1nc2ccccc2[nH]1)c1ccc(Cl)cc1 (racemic) | 5.2 | 84 | –
9 | CC(C)[C@H](C(=O)Nc1ncc(C(F)(F)F)s1)c1ccc(Cl)cc1 | 1.5 | 95 | –
10 | CC(C)C(C(=O)Nc1nc(-c2cccnc2)cs1)c1ccc(Cl)cc1 (racemic) | > 100 | < 30 | –
11 | CC(C)[C@H](C(=O)Nc1nncs1)c1ccc(Cl)cc1 | 12 | 115 | –
12 | O=C(Nc1ncc(F)s1)[C@H](c1ccc(Cl)cc1)C1CC1 | 1.2 | 103 | –
13 | CC(C)[C@H](C(=O)Nc1ccccc1)c1ccc(Cl)cc1 | > 100 | < 30 | –
14 | Cc1cnc(NC(=O)[C@H](c2ccc(Cl)cc2)C(C)C)s1 | 0.8 | 99 | Activity [11]: 1.4 µM; inhibition (3T3-L1): Dose-dependent effect
15 | C=CC[C@H](C(=O)Nc1nccs1)c1ccc(Cl)cc1 | 1.1 | 88 | –
16 | CC(C)[C@H](C(=O)NC1=NC(=O)CS1)c1ccc(Cl)cc1 | 20 | 96 | –
17 | CC(C)(C)[C@H](C(=O)Nc1ncc(F)s1)c1ccc(Cl)cc1 | 0.7 | 92 | –
18 | CC(C)[C@H](C(=O)Nc1cccnn1)c1ccc(Cl)cc1 | 2.3 | 101 | –
19 | CC(C)C(C(=O)Nc1nnn[nH]1)c1ccc(Cl)cc1 (racemic) | > 100 | < 30 | –
20 | CC(C)(C)[C@H](C(=O)Nc1ncc(C#N)s1)c1ccc(Cl)cc1 | 1.5 | 106 | –
21 | CC(C)[C@H](C(=O)Nc1nc(C(C)(C)C)cs1)c1ccc(Cl)cc1 | 7.9 | 45 | –
22 | CC(C)[C@H](C(=O)Nc1nnc(C(F)(F)F)s1)c1ccc(Cl)cc1 | 1.9 | 115 | –
23 | COC(=O)c1cnc(NC(=O)[C@H](c2ccc(Cl)cc2)C(C)C)s1 | 2 | 98 | –
24 | CC(C)[C@H](C(=O)NC(C)(C)C)c1ccc(Cl)cc1 | > 100 | < 30 | –

Row | SMILES | IC50 [1] [µM] | Efficacy [9] [%] | further results
25 | CC(C)(C)[C@H](C(=O)Nc1ncc(Cc2ccc(Cl)cc2)s1)c1ccc(Cl)cc1 | 25 | 100 | –
26 | O=C(Nc1ncc(F)s1)C1(c2ccc(Cl)cc2)CCC1 | 1.5 | 89 | –
27 | CC(C)[C@H](C(=O)Nc1ncc(Cl)s1)c1ccc(Cl)cc1 | 0.7 | 100 | AUC (Rattus norvegicus [2]): 0.249 µg·h/mL; CL (Rattus norvegicus [5]): 33 mL/min/kg; MRT [6]: 4.2 h; Vd [7]: 8.3 L/kg
28 | O=C(Nc1ncc(F)s1)[C@H](c1ccc(C(F)(F)F)cc1)C1CC1 | 1.1 | 108 | –
29 | CC(C)(C(=O)Nc1ncc(F)s1)c1ccc(Cl)cc1 | 50 | 57 | –
30 | CNC(=O)[C@H](c1ccc(Cl)cc1)C(C)C | 11 | 66 | –
31 | CC(C)(C)[C@H](C(=O)Nc1ncc(C(F)(F)F)s1)c1ccc(Cl)cc1 | 1.5 | 95 | –
32 | CC(C)[C@@H](C(=O)Nc1nccs1)c1ccc(Cl)cc1 | > 100 | < 30 | –
33 | CC(C)(C)[C@H](C(=O)Nc1ncc(Br)s1)c1ccc(Cl)cc1 | 0.7 | 95 | –
34 | CN(C)c1cnc(NC(=O)[C@H](c2ccc(Cl)cc2)C(C)(C)C)s1 | 1.6 | 112 | –
35 | O=C(Nc1nccs1)[C@@H](CC1CC1)c1ccc(Cl)cc1 | 8.8 | 72 | –
36 | CC(C)C(C(=O)Nc1nccs1)c1ccc(Cl)cc1 (racemic) | 0.8 | 98 | –
37 | Cc1nc(NC(=O)[C@H](c2ccc(Cl)cc2)C(C)C)sc1C | 1.8 | 97 | –
38 | C[C@H](C(=O)Nc1nccs1)c1ccc(Cl)cc1 | 46 | 83 | –
39 | CC(C)C(C(=O)Nc1ncccn1)c1ccc(Cl)cc1 (racemic) | 53 | 50 | –
40 | O=C(Nc1ncc(F)s1)C1(c2ccc(Cl)cc2)CCCC1 | 5 | 88 | –
41 | CC(C)C(C(=O)Nc1cnccn1)c1ccc(Cl)cc1 (racemic) | 5.7 | 115 | –
42 | CCC[C@H](C(=O)Nc1nccs1)c1ccc(Cl)cc1 | 5.5 | 108 | –
43 | CC(C)(C)[C@H](C(=O)Nc1ncc(C(O)(C(F)(F)F)C(F)(F)F)s1)c1ccc(Cl)cc1 | 1.2 | 113 | –
44 | CC(C)(C)[C@H](C(=O)Nc1ncc(N2CCOCC2)s1)c1ccc(Cl)cc1 | 1.6 | 111 | –
45 | CC(C)(C)[C@H](C(=O)Nc1ncc(-c2ccccc2)s1)c1ccc(Cl)cc1 | 0.7 | 111 | AUC (Rattus norvegicus [2]): 1.67 µg·h/mL; AUC [3]: 18600 µg·h/mL; Tmax [4]: 2 h; CL (Rattus norvegicus [5]): 5.33 mL/min/kg; MRT [6]: 9.1 h; Vd [7]: 2.7 L/kg; MRT [8]: 9.2 h; Cmax [10]: 1870 ng/mL
46 | CC(=O)O [ACETIC ACID] | 120 | 100 | –
47 | CC(C)[C@H](C(=O)Nc1ncc(C(=O)O)s1)c1ccc(Cl)cc1 | 79 | 42 | –
48 | O=C(Nc1ncc(F)s1)C1(c2ccc(Cl)cc2)CCCCC1 | 8.5 | 81 | –
